From ChEMBL document CHEMBL1165965, “Synthesis and structure-activity relationships of 1,2,3,4-tetrahydropyrido[2,3-b]pyrazines as potent and selective inhibitors of the anaplastic lymphoma kinase” (Bioorg Med Chem, 2010)

Key:
[1] = molecular target: Serine/threonine-protein kinase PAK 3 (Homo sapiens) (UniProt O75914); assay: Inhibition of PAK3 at 1 uM
[2] = molecular target: T1, Cytoplasmic tyrosine-protein kinase BMX (Homo sapiens) (UniProt P51813); assay: Inhibition of BMX at 1 uM
T1 sequence (whole entry): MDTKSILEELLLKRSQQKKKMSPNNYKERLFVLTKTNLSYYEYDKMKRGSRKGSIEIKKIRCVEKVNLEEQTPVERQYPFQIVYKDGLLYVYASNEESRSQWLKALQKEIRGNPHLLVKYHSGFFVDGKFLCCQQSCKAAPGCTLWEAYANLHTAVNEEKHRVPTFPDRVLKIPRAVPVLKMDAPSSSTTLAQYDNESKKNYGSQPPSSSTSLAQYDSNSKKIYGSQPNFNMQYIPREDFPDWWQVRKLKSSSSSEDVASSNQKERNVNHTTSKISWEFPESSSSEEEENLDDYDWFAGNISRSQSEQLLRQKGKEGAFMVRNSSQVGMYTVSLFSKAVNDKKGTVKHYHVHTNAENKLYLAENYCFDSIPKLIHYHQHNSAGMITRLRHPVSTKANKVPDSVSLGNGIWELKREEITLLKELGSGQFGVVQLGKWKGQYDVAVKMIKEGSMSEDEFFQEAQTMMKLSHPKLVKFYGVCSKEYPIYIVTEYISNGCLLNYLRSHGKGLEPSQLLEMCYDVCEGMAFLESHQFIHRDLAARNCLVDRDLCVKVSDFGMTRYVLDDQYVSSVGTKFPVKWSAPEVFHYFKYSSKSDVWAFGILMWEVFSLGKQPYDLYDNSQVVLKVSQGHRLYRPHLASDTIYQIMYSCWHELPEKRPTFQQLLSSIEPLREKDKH
Summary of the method: (§1)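 Ambit KINOMEscan screen at a single concentration across a 250–400 kinase panel, recorded as percent inhibition. Selectivity was expressed as S(90), the fraction of kinases inhibited >90%.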

[3] = system: Epidermal growth factor receptor (Homo sapiens), P00533 [L861Q]; assay: Inhibition of EGFR L861Q mutant at 1 uM; type: protein assay
Summary of the method: (§2)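 Single-concentration screen using Ambit Bioscience KINOMEscan technology across a panel of 250–400 kinases. Per-kinase inhibition from this screen was summarized as S(90), the fraction of kinases inhibited by more than 90%.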

[4] = molecular target: Epidermal growth factor receptor (Homo sapiens) (UniProt P04626+P00533+Q15303+P21860); assay: Inhibition of EGFR L747-S752del, P753S mutant at 1 uM; type: protein assay; summary of the method: as §2
[5] = molecular target: T2, Muscle, skeletal receptor tyrosine-protein kinase (Homo sapiens) (UniProt O15146); assay: Inhibition of MUSK at 1 uM
T2 sequence (whole entry): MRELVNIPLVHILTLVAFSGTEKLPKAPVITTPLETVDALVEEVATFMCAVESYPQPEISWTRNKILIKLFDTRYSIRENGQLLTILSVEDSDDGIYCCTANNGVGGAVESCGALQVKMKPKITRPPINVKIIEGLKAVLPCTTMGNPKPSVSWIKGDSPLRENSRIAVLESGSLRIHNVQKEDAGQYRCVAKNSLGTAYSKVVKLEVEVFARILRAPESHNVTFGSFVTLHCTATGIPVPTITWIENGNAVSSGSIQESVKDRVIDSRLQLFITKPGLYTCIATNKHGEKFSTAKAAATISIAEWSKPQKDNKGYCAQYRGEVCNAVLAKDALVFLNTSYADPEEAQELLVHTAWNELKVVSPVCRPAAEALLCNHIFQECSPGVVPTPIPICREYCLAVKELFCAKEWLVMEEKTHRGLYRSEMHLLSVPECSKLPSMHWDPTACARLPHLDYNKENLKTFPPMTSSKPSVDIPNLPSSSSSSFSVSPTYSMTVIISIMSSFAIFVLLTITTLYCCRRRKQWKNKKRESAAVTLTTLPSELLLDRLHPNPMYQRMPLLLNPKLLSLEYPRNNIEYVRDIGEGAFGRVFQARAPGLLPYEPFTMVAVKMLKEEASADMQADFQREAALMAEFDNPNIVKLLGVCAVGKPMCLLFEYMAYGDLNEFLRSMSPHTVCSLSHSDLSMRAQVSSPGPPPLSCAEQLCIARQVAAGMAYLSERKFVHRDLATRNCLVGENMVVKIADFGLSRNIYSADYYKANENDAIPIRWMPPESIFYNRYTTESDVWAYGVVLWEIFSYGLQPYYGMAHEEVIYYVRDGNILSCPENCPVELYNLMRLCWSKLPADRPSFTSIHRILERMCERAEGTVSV

[6] = molecular target: Calcium/calmodulin-dependent protein kinase type 1 (Homo sapiens) (UniProt Q14012); assay: Inhibition of CAMK1 at 1 uM; summary of the method: as §1
[7] = molecular target: Mitogen-activated protein kinase 1 (Homo sapiens) (UniProt P28482); assay: Inhibition of ERK2 at 1 uM; summary of the method: as §2
[8] = molecular target: T3, Receptor-interacting serine/threonine-protein kinase 4 (Homo sapiens) (UniProt P57078); assay: Inhibition of RIPK4 at 1 uM
T3 sequence (whole entry): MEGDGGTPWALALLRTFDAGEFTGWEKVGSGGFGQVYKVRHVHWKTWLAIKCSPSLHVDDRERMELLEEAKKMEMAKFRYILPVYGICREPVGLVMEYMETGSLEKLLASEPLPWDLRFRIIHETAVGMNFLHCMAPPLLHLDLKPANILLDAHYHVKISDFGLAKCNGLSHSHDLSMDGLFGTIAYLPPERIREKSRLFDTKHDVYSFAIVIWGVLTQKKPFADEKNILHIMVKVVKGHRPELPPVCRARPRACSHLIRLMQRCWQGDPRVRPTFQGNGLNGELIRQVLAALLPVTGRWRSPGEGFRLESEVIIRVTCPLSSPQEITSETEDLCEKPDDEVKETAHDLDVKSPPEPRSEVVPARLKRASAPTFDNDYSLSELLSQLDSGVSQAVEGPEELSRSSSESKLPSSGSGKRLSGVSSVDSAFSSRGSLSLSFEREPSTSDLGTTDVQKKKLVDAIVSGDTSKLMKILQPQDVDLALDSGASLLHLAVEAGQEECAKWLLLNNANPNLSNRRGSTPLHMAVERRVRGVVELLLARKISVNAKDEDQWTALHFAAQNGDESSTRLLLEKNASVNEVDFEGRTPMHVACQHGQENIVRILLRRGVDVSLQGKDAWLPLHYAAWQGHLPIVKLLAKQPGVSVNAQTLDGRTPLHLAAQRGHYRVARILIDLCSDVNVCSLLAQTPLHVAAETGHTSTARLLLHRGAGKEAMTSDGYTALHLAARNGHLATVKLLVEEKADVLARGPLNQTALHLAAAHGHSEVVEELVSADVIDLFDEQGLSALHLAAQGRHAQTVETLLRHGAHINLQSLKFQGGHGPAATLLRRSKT

[9] = system: Phosphatidylinositol 4,5-bisphosphate 3-kinase catalytic subunit alpha isoform (Homo sapiens), P42336 [C420R]; assay: Inhibition of PIK3CA C420R mutant at 1 uM
[10] = molecular target: Ribosomal protein S6 kinase alpha-4 (Homo sapiens) (UniProt O75676); assay: Inhibition of RPS6KA4 N-terminal domain1 at 1 uM

Measured: inhibition

Sequence of Epidermal growth factor receptor (Homo sapiens), P00533 [L861Q] (P00533 whole entry L861Q): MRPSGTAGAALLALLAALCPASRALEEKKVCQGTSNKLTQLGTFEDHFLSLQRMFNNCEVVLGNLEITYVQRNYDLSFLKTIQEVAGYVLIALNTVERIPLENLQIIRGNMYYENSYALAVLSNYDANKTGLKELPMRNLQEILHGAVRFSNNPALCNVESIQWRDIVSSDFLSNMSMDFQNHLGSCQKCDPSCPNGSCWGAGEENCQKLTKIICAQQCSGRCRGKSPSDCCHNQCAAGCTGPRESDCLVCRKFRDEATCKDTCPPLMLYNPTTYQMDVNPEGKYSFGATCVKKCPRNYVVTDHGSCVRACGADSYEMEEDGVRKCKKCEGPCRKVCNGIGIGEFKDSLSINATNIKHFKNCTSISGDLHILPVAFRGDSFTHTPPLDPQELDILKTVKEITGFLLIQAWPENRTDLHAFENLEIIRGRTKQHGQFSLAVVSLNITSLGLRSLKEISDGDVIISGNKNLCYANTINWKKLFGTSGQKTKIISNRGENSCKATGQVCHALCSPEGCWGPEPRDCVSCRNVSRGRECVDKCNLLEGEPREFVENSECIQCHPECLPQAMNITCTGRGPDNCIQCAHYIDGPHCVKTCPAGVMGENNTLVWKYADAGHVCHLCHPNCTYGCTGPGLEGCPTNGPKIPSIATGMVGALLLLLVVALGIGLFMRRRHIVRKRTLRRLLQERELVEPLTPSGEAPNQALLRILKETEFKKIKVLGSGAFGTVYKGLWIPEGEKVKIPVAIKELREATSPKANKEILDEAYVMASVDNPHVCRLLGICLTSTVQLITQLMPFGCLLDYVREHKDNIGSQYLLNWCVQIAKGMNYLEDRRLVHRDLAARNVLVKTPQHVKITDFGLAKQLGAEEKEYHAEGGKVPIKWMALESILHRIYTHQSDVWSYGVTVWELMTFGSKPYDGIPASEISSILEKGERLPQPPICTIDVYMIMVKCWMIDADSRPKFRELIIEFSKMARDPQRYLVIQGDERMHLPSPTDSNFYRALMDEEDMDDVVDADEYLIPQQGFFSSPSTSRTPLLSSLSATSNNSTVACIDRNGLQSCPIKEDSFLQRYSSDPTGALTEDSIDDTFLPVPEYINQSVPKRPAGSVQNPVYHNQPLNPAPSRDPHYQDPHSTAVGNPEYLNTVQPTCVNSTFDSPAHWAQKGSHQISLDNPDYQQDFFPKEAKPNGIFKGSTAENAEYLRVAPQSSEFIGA
Sequence of Calcium/calmodulin-dependent protein kinase type 1 (Homo sapiens) (Q14012 whole entry, looked up): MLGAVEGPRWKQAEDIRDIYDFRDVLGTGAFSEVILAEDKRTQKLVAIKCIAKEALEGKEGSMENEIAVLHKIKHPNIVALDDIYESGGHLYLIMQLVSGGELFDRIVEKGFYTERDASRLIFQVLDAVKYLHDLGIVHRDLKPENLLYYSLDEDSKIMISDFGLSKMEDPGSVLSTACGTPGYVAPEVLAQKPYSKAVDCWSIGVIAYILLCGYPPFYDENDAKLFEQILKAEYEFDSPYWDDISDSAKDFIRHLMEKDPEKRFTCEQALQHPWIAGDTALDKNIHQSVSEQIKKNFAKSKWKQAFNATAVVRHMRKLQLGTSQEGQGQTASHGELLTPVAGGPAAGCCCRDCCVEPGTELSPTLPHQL
Sequence of Serine/threonine-protein kinase PAK 3 (Homo sapiens) (O75914 whole entry, looked up): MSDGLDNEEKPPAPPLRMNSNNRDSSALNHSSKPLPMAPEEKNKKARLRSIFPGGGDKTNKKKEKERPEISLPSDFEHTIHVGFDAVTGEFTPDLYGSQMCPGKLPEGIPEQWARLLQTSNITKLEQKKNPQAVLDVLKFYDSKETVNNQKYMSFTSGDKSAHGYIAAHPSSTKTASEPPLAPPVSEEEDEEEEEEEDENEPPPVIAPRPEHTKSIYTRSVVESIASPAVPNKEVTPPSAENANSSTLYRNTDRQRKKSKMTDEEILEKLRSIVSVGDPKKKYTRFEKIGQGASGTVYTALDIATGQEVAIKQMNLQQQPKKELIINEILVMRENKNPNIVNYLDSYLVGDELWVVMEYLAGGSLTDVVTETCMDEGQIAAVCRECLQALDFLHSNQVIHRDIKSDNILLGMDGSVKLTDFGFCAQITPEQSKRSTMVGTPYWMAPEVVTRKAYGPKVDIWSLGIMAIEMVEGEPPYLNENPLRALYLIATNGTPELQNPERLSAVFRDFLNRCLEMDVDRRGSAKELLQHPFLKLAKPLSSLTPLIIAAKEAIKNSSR
Sequence of Phosphatidylinositol 4,5-bisphosphate 3-kinase catalytic subunit alpha isoform (Homo sapiens), P42336 [C420R] (P42336 whole entry C420R, the tested form may be a part, canonical isoform): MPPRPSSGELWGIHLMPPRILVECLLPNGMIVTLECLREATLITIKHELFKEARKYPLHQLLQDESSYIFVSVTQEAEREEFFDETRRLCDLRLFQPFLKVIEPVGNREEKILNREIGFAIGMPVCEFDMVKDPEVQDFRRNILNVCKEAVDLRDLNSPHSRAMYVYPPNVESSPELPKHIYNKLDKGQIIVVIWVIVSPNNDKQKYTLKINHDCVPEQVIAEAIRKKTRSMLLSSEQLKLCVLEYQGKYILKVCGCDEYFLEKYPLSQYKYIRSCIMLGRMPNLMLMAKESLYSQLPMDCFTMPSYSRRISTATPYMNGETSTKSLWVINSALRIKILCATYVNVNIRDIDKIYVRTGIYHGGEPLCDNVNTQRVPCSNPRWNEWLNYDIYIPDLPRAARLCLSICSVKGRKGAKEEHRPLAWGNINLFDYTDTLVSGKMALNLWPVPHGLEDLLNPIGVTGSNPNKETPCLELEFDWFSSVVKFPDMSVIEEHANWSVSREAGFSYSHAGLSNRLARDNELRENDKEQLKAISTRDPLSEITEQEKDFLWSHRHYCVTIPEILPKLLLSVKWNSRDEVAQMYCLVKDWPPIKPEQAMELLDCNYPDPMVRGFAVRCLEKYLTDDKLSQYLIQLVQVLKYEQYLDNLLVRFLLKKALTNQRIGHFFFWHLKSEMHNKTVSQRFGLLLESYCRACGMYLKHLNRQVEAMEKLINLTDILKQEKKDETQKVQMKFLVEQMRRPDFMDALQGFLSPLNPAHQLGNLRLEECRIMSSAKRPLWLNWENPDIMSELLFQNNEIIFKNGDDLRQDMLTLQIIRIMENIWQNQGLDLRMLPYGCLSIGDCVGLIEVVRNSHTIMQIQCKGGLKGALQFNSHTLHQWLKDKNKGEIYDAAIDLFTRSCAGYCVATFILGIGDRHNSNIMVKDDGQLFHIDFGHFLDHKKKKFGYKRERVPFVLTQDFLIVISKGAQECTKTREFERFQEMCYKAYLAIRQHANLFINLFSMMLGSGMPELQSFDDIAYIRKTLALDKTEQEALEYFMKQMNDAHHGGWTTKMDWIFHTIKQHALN
Sequence of Mitogen-activated protein kinase 1 (Homo sapiens) (P28482 whole entry): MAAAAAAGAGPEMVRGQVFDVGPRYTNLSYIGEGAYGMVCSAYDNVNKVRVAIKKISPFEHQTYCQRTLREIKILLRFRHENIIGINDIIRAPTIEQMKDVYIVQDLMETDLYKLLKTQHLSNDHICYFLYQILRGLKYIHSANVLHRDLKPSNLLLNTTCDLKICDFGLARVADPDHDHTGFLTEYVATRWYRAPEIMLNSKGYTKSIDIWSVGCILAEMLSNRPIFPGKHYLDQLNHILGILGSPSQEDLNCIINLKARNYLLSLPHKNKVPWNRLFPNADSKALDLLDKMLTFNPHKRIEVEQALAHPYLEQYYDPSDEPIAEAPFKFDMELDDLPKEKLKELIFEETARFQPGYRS
Sequence of Ribosomal protein S6 kinase alpha-4 (Homo sapiens) (O75676 whole entry, looked up, the tested form may be a part): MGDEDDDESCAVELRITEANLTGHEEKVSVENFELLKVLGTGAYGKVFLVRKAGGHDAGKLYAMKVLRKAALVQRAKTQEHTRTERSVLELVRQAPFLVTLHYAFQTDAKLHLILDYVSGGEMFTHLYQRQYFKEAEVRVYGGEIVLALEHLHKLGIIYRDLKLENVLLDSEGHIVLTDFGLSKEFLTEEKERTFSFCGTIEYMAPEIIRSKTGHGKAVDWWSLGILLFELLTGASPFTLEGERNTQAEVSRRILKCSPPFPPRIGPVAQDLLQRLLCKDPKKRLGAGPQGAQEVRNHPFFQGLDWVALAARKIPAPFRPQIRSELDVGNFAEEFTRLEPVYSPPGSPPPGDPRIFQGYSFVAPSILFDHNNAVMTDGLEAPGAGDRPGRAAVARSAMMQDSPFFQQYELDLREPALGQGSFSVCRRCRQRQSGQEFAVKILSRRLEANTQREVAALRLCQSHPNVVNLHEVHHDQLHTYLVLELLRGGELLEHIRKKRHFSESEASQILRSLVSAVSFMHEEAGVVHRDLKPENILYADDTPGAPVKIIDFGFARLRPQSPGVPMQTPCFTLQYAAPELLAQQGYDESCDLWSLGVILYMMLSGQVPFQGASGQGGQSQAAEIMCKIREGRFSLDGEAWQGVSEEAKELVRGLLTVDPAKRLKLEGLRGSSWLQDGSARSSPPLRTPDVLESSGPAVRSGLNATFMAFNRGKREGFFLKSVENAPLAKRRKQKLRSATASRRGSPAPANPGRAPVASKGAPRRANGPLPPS

CN1CCN(c2ccc(-c3cnc4c(c3)N(Cc3cc(F)ccc3F)CCN4)cn2)CC1
< 50%: all assays above

CC(=O)N1CCN(c2cc(-c3cnc4c(c3)N(Cc3cc(Cl)ccc3C(F)(F)F)CCN4)ccn2)CC1
< 50%: all assays above

CN1CCN(c2ccc(-c3cnc4c(c3)N(Cc3c(F)ccc(F)c3Cl)CCN4)cn2)CC1
< 50%: all assays above

FC(F)(F)c1ccc(Cl)cc1CN1CCNc2ncc(-c3ccnc(N4CCNCC4)c3)cc21
< 50%: all assays above

CN1CCN(c2ccc(-c3cnc4c(c3)N(Cc3cc(Cl)ccc3Cl)CCN4)cn2)CC1
< 50%: all assays above

O=C(c1ccc(-c2cnc3c(c2)N(Cc2cc(Cl)ccc2C(F)(F)F)CCN3)cc1)N1CCC(N2CCCC2)CC1
not listed: [8] | [9]
< 50%: all other assays above

O=C(O)c1ccc(-c2cnc3c(c2)N(Cc2cc(Cl)ccc2C(F)(F)F)CCN3)cc1
not listed: [8] | [9]
< 50%: all other assays above

CN1CCN(c2ccc(-c3cnc4c(c3)N(Cc3cc(Cl)ccc3C(F)(F)F)CCN4)cn2)CC1
< 50%: all assays above

O=C(c1ccc(-c2cnc3c(c2)N(Cc2cc(Cl)ccc2C(F)(F)F)CCN3)cc1)N1CCCCC1
not listed: [8] | [9]
< 50%: all other assays above

COC1CCN(C(=O)c2ccc(-c3cnc4c(c3)N(Cc3cc(Cl)ccc3C(F)(F)F)CCN4)cc2)CC1
not listed: [8] | [9]
< 50%: all other assays above
